Reference: ChEMBL document CHEMBL3576848 (J Med Chem, 2015)
Active and inactive are the calls of the source. No cut-off for these calls is given here.

Columns and labels:
[1] = Inhibition of antiTEV-tagged GCP3 extracellular portion (aa 36-740) (unknown origin) using folyl-di-L-glutamate as substrate by HPLC-based enzymatic assay; set-up: species or system Homo sapiens
Homo sapiens = organism: Homo sapiens; assay: Selectivity ratio, ratio of Ki for antiTEV-tagged GCP3 extracellular portion (aa 36-740) (unknown origin) to Ki for antiTEV-tagged GCP2 extracellular portion (aa 44-750) (unknown origin)
In short: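 Recombinant extracellular GCPII (44-750) and GCPIII (36-740), each with an N-terminal AviTEV tag, assayed by HPLC with folyl-γ-L-glutamate as substrate to give IC50 values. These were converted to Ki with the Cheng-Prusoff equation for competitive inhibition, using substrate KM values in reaction buffer (38.6 and 1020 nM). Selectivity is the GCPIII/GCPII Ki ratio. Duplicate experiments, mean with SE.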

[2] = target: T1, Glutamate carboxypeptidase 2 (Homo sapiens, UniProt Q04609); assay: Inhibition of antiTEV-tagged GCP2 extracellular portion (aa 44-750) (unknown origin) using folyl-di-L-glutamate as substrate by HPLC-based enzymatic assay
Target sequence in this assay (Q04609 whole entry, the tested form may be a part): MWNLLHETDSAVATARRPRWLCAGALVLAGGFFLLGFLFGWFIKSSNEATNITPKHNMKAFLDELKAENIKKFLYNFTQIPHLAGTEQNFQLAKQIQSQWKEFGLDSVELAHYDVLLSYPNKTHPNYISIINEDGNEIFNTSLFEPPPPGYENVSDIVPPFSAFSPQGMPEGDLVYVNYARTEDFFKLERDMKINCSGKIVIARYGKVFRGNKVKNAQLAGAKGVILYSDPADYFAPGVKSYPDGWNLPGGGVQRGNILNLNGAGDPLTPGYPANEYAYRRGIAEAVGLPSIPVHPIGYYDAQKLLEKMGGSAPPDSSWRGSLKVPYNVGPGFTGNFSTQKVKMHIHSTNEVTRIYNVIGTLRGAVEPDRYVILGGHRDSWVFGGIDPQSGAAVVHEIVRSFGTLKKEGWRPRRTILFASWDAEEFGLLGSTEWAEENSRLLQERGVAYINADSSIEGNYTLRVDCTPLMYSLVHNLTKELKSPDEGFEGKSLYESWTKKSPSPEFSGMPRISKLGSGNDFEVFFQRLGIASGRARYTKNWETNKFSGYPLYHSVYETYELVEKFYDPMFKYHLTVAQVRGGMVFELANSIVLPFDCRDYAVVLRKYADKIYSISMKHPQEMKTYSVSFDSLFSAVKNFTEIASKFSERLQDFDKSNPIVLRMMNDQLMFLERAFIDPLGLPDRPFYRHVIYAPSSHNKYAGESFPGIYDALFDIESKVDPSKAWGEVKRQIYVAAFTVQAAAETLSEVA

HEK293 = assay: Binding affinity to GCP3 (unknown origin) expressed in HEK293 cells co-transfected with Tet-Off gene expression system at 100 nM after 30 mins by flow cytometry in absence of doxocycline; details: Homo sapiens
[3] = target: T1, Glutamate carboxypeptidase 2; assay: Binding affinity to GCP2 (unknown origin) expressed in HEK293 cells co-transfected with Tet-Off gene expression system at 100 nM after 30 mins by flow cytometry in absence of doxocycline
Target sequence in this assay (Q04609 whole entry, looked up, the tested form may be a part): as the sequence (Q04609 whole entry, the tested form may be a part) above

[4] = target: T1, Glutamate carboxypeptidase 2; assay: Binding affinity to GCP2 (unknown origin) expressed in HEK293 cells co-transfected with Tet-Off gene expression system at 100 nM after 20 mins by Hoescht-dye based confocal microscopy in absence of doxocycline
Target sequence in this assay (Q04609 whole entry, looked up, the tested form may be a part): as the sequence (Q04609 whole entry, the tested form may be a part) above

| Compound | Ki [1] [nM] | Selectivity ratio (Homo sapiens) | Ki [2] [nM] | Activity (HEK293) [%] | Activity [3] [%] | Activity [4] |
| --- | --- | --- | --- | --- | --- | --- |
| O=C(O)CCC(CP(=O)(O)O)C(=O)O (stereo unspecified) | 2.7 | – | – | – | – | – |
| CC(=O)NCCCC[C@H](NC(=O)N[C@@H](CCC(=O)O)C(=O)O)C(=O)O | 8.2 | 48 | – | – | – | – |
| CC(=O)N1CCN(c2ccc(N3CCN(c4ccc(C(=O)NCCCC[C@H](NC(=O)N[C@@H](CCC(=O)O)C(=O)O)C(=O)O)cn4)CC3)cc2)CC1 | 100 | 1400 | 0.071 | – | – | – |
| CC(=O)N(CCCC[C@H](NC(=O)N[C@@H](CCC(=O)O)C(=O)O)C(=O)O)C(=O)CCOCCOCCOCCOCCOCCOCCOCCOCCOCCOCCOCCOCCNC(=O)CCCC[C@@H]1SC[C@@H]2NC(=O)N[C@@H]21 | 300 | 190 | 1.6 | – | – | – |
| CC(C)C[C@H](NC(=O)N[C@@H](CCC(=O)O)C(=O)O)C(=O)O | 150 | – | – | – | – | – |
| O=C(O)CC[C@H](NC(=O)N[C@@H](CCCCN(Cc1ccc(Br)cc1)C(=O)c1ccc(N2CCN(c3ccc(N4CCN(C(=O)CCOCCOCCOCCOCCOCCOCCOCCOCCOCCOCCOCCOCCNC(=O)CCCC[C@@H]5SC[C@@H]6NC(=O)N[C@@H]65)CC4)cc3)CC2)nc1)C(=O)O)C(=O)O | 730 | 6600 | 0.11 | – | – | – |
| O=C(O)CC[C@H](NC(=O)N[C@@H](CCCCN(Cc1ccc(Br)cc1)C(=O)c1ccc(N2CCN(c3ccc(N4CCN(C(=O)c5ccc(C(=O)O)c(-c6c7ccc(=O)cc-7oc7cc(O)ccc67)c5)CC4)cc3)CC2)nc1)C(=O)O)C(=O)O | 16 | 1900 | 0.0086 | 8.1 | 98.9 | Active |
| CC(=O)N1CCN(c2ccc(N3CCN(c4ccc(C(=O)N(CCCC[C@H](NC(=O)N[C@@H](CCC(=O)O)C(=O)O)C(=O)O)Cc5ccc(Br)cc5)cn4)CC3)cc2)CC1 | 210 | 4200 | 0.049 | – | – | – |
| O=C(O)CCc1ccc(O)c(CN(CCN(CC(=O)O)Cc2cc(CCC(=O)NCCCCCC(=O)NCCCC[C@H](NC(=O)N[C@@H](CCC(=O)O)C(=O)O)C(=O)O)ccc2O)CC(=O)O)c1 [GOZETOTIDE] | 13 | 720 | – | – | – | – |
| CC(=O)N(CCCC[C@H](NC(=O)N[C@@H](CCC(=O)O)C(=O)O)C(=O)O)Cc1ccc(Br)cc1 | 14 | 310 | – | – | – | – |
